Laboratory results published in ChEMBL document CHEMBL3351994, “Synthesis and biological evaluation of novel millepachine derivatives as a new class of tubulin polymerization inhibitors” (J Med Chem, 2014).
In brackets after ≈: the same amount, converted by molar mass.

Assays:
[1] = tested on: HepG2; assay: Antiproliferative activity against human HepG2 cells assessed as inhibition of cell proliferation after 48 hrs by MTT assay; type: functional, cell-based; details: hepg2
Procedure, shortened: (§1)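 Cells grown at 37 °C in humidified 5% CO2. K562, C26 and HCT lines in RPMI-1640; other lines in DMEM; both media with 10% FBS, penicillin and streptomycin. 1000 cells/well seeded, incubated overnight, then compound at various doses for 48 h. MTT added for 4 h, formazan dissolved in DMSO, absorbance read at 590 nm. IC50 from dose–response curves, mean ± SEM of at least three independent experiments.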

[2] = tested on: K562; assay: Antiproliferative activity against human K562 cells assessed as inhibition of cell proliferation after 48 hrs by MTT assay; type: functional, cell-based; details: K562, 48 h; procedure, shortened: as §1
[3] = Antiproliferative activity against human HCT116 cells assessed as inhibition of cell proliferation after 48 hrs by MTT assay; type: functional, cell-based; details: HCT-116, 48 h
[4] = tested on: MCF7; assay: Antiproliferative activity against human MCF7 cells assessed as inhibition of cell proliferation after 48 hrs by MTT assay; type: functional, cell-based; details: MCF7, 48 h; procedure, shortened: as §1
[5] = tested on: AGS; assay: Antiproliferative activity against human AGS cells assessed as inhibition of cell proliferation after 48 hrs by MTT assay; type: functional, cell-based; procedure, shortened: as §1
[6] = Antiproliferative activity against taxol resistant human […] cells assessed as inhibition of cell proliferation after 48 hrs by MTT assay; type: functional, cell-based; details: A2780, 48 h; procedure, shortened: as §1
[7] = Antiproliferative activity against taxol resistant human HCT8 cells assessed as inhibition of cell proliferation after 48 hrs by MTT assay; type: functional, cell-based; details: HCT-8, 48 h; procedure, shortened: as §1
[8] = tested on: A2780; assay: Resistance index, ratio of IC50 for taxol resistant human […] cells to IC50 for parental human […] cells; type: functional
[9] = tested on: A2780cisR; assay: Resistance index, ratio of IC50 for cisplatin resistant human […] cells to IC50 for parental human […] cells; type: functional
[10] = tested on: HCT-8; assay: Resistance index, ratio of IC50 for taxol resistant human HCT8 cells to IC50 for parental human HCT8 cells; type: functional
[11] = tested on: HepG2; assay: Induction of cell cycle arrest in human HepG2 cells assessed as accumulation at G0/G1 phase at 50 nM after 24 hrs by propidium iodide staining based flow cytometry (reference value: 58.2%); type: functional
[12] = tested on: HepG2; assay: Induction of cell cycle arrest in human HepG2 cells assessed as accumulation at S phase phase at 50 nM after 24 hrs by propidium iodide staining based flow cytometry (reference value: 30.6%); type: functional
[13] = tested on: HepG2; assay: Induction of cell cycle arrest in human HepG2 cells assessed as accumulation at G2/M phase phase at 50 nM after 24 hrs by propidium iodide staining based flow cytometry (reference value: 11.2%); type: functional
[14] = tested on: HepG2; assay: Induction of cell cycle arrest in human HepG2 cells assessed as accumulation at G0/G1 phase at 100 nM after 24 hrs by propidium iodide staining based flow cytometry (reference value: 58.2%); type: functional
[15] = tested on: HepG2; assay: Induction of cell cycle arrest in human HepG2 cells assessed as accumulation at S phase phase at 100 nM after 24 hrs by propidium iodide staining based flow cytometry (reference value: 30.6%); type: functional
[16] = tested on: HepG2; assay: Induction of cell cycle arrest in human HepG2 cells assessed as accumulation at S phase phase at 200 nM after 24 hrs by propidium iodide staining based flow cytometry (reference value: 30.6%); type: functional
[17] = tested on: HepG2; assay: Induction of apoptosis in human HepG2 cells assessed as viable cells at 50 nM after 24 hrs by annexin-V-FITC and propidium iodide staining based flow cytometry (reference value: 93.2%); type: functional; details: HepG2, 24 h, read-out: Activity
[18] = tested on: HepG2; assay: Induction of apoptosis in human HepG2 cells assessed as necrotic cells at 50 nM after 24 hrs by annexin-V-FITC and propidium iodide staining based flow cytometry (reference value: 2.16%); type: functional
[19] = tested on: HepG2; assay: Induction of apoptosis in human HepG2 cells assessed as early apoptotic cells at 100 nM after 24 hrs by annexin-V-FITC and propidium iodide staining based flow cytometry (reference value: 3.63%); type: functional
Procedure, shortened: (§2)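 HepG2 cells treated with 50, 100 or 200 nM compound or DMSO vehicle for 24 or 48 h at 37 °C. Labeled with annexin-V-FITC and PI and analyzed by flow cytometry. Cells classified as early apoptotic (annexin-V+/PI−), late apoptotic (annexin-V+/PI+) or necrotic (annexin-V−/PI+).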

[20] = tested on: HepG2; assay: Induction of apoptosis in human HepG2 cells assessed as late apoptotic cells at 100 nM after 24 hrs by annexin-V-FITC and propidium iodide staining based flow cytometry (reference value: 1.03%); type: functional; procedure, shortened: as §2
[21] = tested on: HepG2; assay: Induction of apoptosis in human HepG2 cells assessed as viable cells at 200 nM after 24 hrs by annexin-V-FITC and propidium iodide staining based flow cytometry (reference value: 93.2%); type: functional; details: HepG2, 24 h, read-out: Activity
[22] = tested on: HepG2; assay: Induction of apoptosis in human HepG2 cells assessed as early apoptotic cells at 200 nM after 24 hrs by annexin-V-FITC and propidium iodide staining based flow cytometry (reference value: 3.63%); type: functional; procedure, shortened: as §2
[23] = tested on: HepG2; assay: Induction of apoptosis in human HepG2 cells assessed as late apoptotic cells at 200 nM after 24 hrs by annexin-V-FITC and propidium iodide staining based flow cytometry (reference value: 1.03%); type: functional; procedure, shortened: as §2
[24] = tested on: HepG2; assay: Induction of apoptosis in human HepG2 cells assessed as viable cells at 50 nM after 48 hrs by annexin-V-FITC and propidium iodide staining based flow cytometry (reference value: 93.2%); type: functional; details: HepG2, 48 h, read-out: Activity
[25] = tested on: HepG2; assay: Induction of apoptosis in human HepG2 cells assessed as early apoptotic cells at 50 nM after 48 hrs by annexin-V-FITC and propidium iodide staining based flow cytometry (reference value: 3.63%); type: functional; procedure, shortened: as §2
[26] = tested on: HepG2; assay: Induction of apoptosis in human HepG2 cells assessed as necrotic cells at 50 nM after 48 hrs by annexin-V-FITC and propidium iodide staining based flow cytometry (reference value: 2.16%); type: functional
[27] = tested on: HepG2; assay: Induction of apoptosis in human HepG2 cells assessed as early apoptotic cells at 100 nM after 48 hrs by annexin-V-FITC and propidium iodide staining based flow cytometry (reference value: 3.63%); type: functional; procedure, shortened: as §2
[28] = tested on: HepG2; assay: Induction of apoptosis in human HepG2 cells assessed as necrotic cells at 200 nM after 48 hrs by annexin-V-FITC and propidium iodide staining based flow cytometry (reference value: 2.16%); type: functional
[29] = Solubility in PBS solution by nephelometry; type: physicochemical
Procedure, shortened: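 Maximum soluble concentration in PBS, determined by nephelometry.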

[30] = Volume of distribution at steady state in rat at 2.25 mg/kg, iv; type: ADME, organism-based; parameters: dose 2.25 mg/kg, route intravenous; details: in vivo, read-out: Vdss
[31] = tested on: Rattus norvegicus; assay: AUC in rat at 2.25 mg/kg, iv; type: ADME, organism-based, Plasma; parameters: dose 2.25 mg/kg, route intravenous; details: in vivo
Procedure, shortened: (§3)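 Rat pharmacokinetics; oral and intravenous dosing, with group sizes of 5, 5 and 4 rats. Parameters derived: systemic clearance, volume of distribution, area under the plasma concentration–time curve, maximum plasma concentration and percent oral bioavailability.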

[32] = Cmax in rat at 2.25 mg/kg, iv; type: ADME, organism-based; parameters: dose 2.25 mg/kg, route intravenous; details: in vivo; procedure, shortened: as §3
[33] = tested on: Rattus norvegicus; assay: AUC in rat at 9 mg/kg, po; type: ADME, organism-based, Plasma; parameters: dose 9 mg/kg, route oral; details: in vivo; procedure, shortened: as §3
[34] = tested on: HUVEC; assay: Cytotoxicity in HUVECs after 48 hrs by MTT assay; type: cell-based; details: Homo sapiens
Procedure, shortened: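 HUVEC proliferation measured by MTT after 48 h exposure. IC50 derived from the dose–response.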

For COc1ccc(/C=C/C(=O)c2ccc(OC)c3c2OC(C)(C)C=C3)cc1N, the IC50 [1] was 8 nM, the IC50 [2] was 18 nM and the IC50 [3] was 21 nM. It also gave an IC50 [4] of 27 nM, an IC50 [5] of 10 nM and an IC50 [6] of 84 nM. The IC50 [7] was 152 nM, the “Ratio IC50” value [8] was 4.2 and the “Ratio IC50” value [9] was 0.7. For the same compound, the “Ratio IC50” value [10] was 9.5, the Activity [11] was 56.6% and the Activity [12] was 23.9%. It also gave an Activity [13] of 19.5%, an Activity [14] of 34.8% and an Activity [15] of 27.8%. For the same compound, the Activity [16] was 19.1%, the viability at 0.05 µM [17] was 88.8% and the Activity [18] was 4.71%. It also gave an Activity [19] of 9.65%, an Activity [20] of 12.43% and a viability at 0.2 µM [21] of 63.1%. It also gave an Activity [22] of 11.45%, an Activity [23] of 23.46% and a viability at 0.05 µM [24] of 66.1%. It also gave an Activity [25] of 13.45%, an Activity [26] of 2.76% and an Activity [27] of 16.34%. For the same compound, the Activity [28] was 3.54%, the solubility kinetic [29] was 8 µg/mL (≈ 21.9 µM) and the Vd [30] was 21 L/kg. The AUC [31] was 1810 ng·h/mL, the Cmax [32] was 2940 ng/mL and the AUC [33] was 2040 ng·h/mL. For the same compound, the IC50 [34] was 450 nM.
